Source: ChEMBL document CHEMBL1125217, “2-Pyridinone derivatives: a new class of nonnucleoside, HIV-1-specific reverse transcriptase inhibitors” (J Med Chem, 1991)

Legend:
[1] = biological target: Human immunodeficiency virus type 1 reverse transcriptase (Human immunodeficiency virus 1, UniProt Q72547); assay: Inhibitory activity against HIV-1 reverse transcriptase (RT)
MT4 = assay: Concentration which inhibited >95% spread of HIV-1 strain IIIb infection in susceptible MT-4 cell culture; assay type: functional; conditions: Homo sapiens, read-out: CIC95
Outline: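 MT-4 human T-lymphoid cells in RPMI 1640 with 10% heat-inactivated FBS were infected en masse with HIV-1 IIIb (multiplicity 0.01) for 24 h. They were then washed and plated with serial 2-fold inhibitor dilutions for 3 more days. Spread was measured by p24 core antigen ELISA. CIC95 is the concentration blocking >95% of spread.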

H9 = assay: Concentration which inhibited >95% spread of HIV-1 strain IIIb infection in susceptible H-9 cell culture; assay type: functional; conditions: Homo sapiens, read-out: CIC95
Outline: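 H9 human T-lymphoid cells in RPMI 1640 with 10% heat-inactivated FBS were pre-incubated one day with serial 2-fold inhibitor dilutions, then infected with HIV-1 IIIb at low multiplicity (<0.001). Inhibitor was kept present for 13-14 days. Spread was measured by p24 core antigen ELISA of supernatants. CIC95 is the concentration blocking >95% of spread.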

Row | Compound | IC50 [1] | IC95 (MT4) | IC95 (H9)
1 | CCc1cc(NCc2cc3ccccc3o2)c(O)nc1C | 235 nM |  | 
2 | CCc1cc(NCc2ccc3ccccc3c2)c(=O)[nH]c1C | 440 nM |  | 
3 | CCc1cc(CCc2nc3c(C)ccc(C)c3o2)c(=O)[nH]c1C | 23 nM |  | 
4 | CCc1cc(NCc2nc3c(C)ccc(C)c3o2)c(O)nc1C | 20 nM | 50 nM | 150 nM
5 | CCc1cc(NCc2nc3ccccc3o2)c(O)nc1C | 210 nM |  | 
6 | CCc1cc(NCc2nc3ccccc3s2)c(O)nc1C | 350 nM |  | 
7 | CC(C)=CCN1Cc2cccc3[nH]c(=S)n(c23)C[C@@H]1C |  | 200 nM | 
8 | CCc1cc(CCN2C(=O)c3ccccc3C2=O)c(O)nc1C | 3700 nM |  | 40000 nM
9 | CCc1cc(CCc2nc3ccccc3o2)c(O)nc1C | 22 nM | 100 nM | 200 nM
10 | CCc1cc(CCc2nc3ccccc3s2)c(O)nc1C | 370 nM |  | 
11 | CCc1cc(CCc2cc3ccccc3o2)c(O)nc1C | 77 nM |  | 
12 | CCc1cc(NCc2nc3ccccc3[nH]2)c(O)nc1C | 6400 nM |  | 
13 | CCc1cc(NCc2nc3c(C)cccc3o2)c(O)nc1C | 125 nM |  | 
14 | CCc1cc(CCc2nc3c(Cl)ccc(Cl)c3o2)c(O)nc1C | 9.6 nM | 100 nM | 
15 | CCc1cc(NCc2nc3cccc(C)c3o2)c(O)nc1C | 55 nM |  | 
16 | CCc1cc(NCc2nc3c(Cl)ccc(Cl)c3o2)c(O)nc1C [L-697661] | 19 nM | 50 nM | 100 nM
17 | Cc1ccnc2c1NC(=O)c1cccnc1N2C1CC1 [NEVIRAPINE] |  | 100 nM | 
